Data set [1] is described as follows: Hemolytic activity against human RBC assessed as hemolysis after 30 mins by colorimetric method. The data set is classed as ADME, cell-based, Erythrocyte. To be noted: human red blood cells (erythrocytes). The method in brief:
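Human erythrocytes washed twice in isotonic 172 mM Tris-HCl, pH 7.6; peptides dissolved in DMSO, diluted in buffer, two independent 10-step 2-fold series from 256 or 192 μg/mL. HC50 extrapolated as 50% hemolysis concentration.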

Data set [2] in a line: Therapeutic index, ratio of HC50 for human RBC to MIC for Escherichia coli DSM 1103. The data set is classed as toxicity. To be noted: human red blood cells versus Escherichia coli DSM 1103. Put shortly: (§1)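 Ratio of HC50 (RBC) to HeLa IC50 or to MIC against B. subtilis or E. coli; values measured in mg/mL and recalculated to μM, 2-fold dilution without curve fitting, accuracy within a factor of 2.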

The nature of data set [3]: Therapeutic index, ratio of HC50 for human RBC to MIC for Bacillus subtilis DSM 347. To be noted: human red blood cells versus Bacillus subtilis DSM 347. Type of data set: toxicity. Put shortly: as §1
In data set [4] the test system is Escherichia coli. As to the kind of experiment: Antimicrobial activity against Escherichia coli DSM 1103 after 22 hrs by resazurin dye based spectrophotometry. Type of data set: functional. The following applies: DSM 1103, 22 h. Put shortly: (§2)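 2-fold broth microdilution in Mueller–Hinton medium; peptide stocks 1024 μg/mL in 50% ethanol. Exponential-phase cultures diluted to OD550 0.2, then 1:100 (B. subtilis) or 1:1000 (E. coli), giving 5 × 10^5 CFU/mL per well. Incubated 22 h, 37 °C, static; then resazurin (0.2 mg/mL solution) added for 2 h at 37 °C, read visually and spectrophotometrically. Tested in both photoforms.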
On the technique in general: Resazurin is reduced to fluorescent resorufin, in cell work by metabolically active cells.

A short description of data set [5]: Selective ratio of HC50 for human RBC to IC50 for human HeLa cells. Type of data set: toxicity. To be noted: human red blood cells versus HeLa cells. The method in brief:
as §1

For data set [6], the system named is HeLa. As to the kind of experiment: Cytotoxicity against human HeLa cells assessed as reduction in cell viability after 24 hrs by MTT assay. The data set is classed as functional, cell-based. Put shortly:
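HeLa cells seeded at about 5 × 10^4 cells/mL in DMEM with 10% FBS, 2 mM glutamine, gentamicin; 24 h adaptation (37 °C, 5% CO2), then 24 h peptide exposure. MTT 4 h, formazan in DMSO read at 570 nm. 2-fold series 256–0.5 (open) or 512–1 μg/mL (closed), four repetitions; IC50 extrapolated from killing curves. Closed form handled in dim light.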
Background: Tetrazolium assays rely on reduction of a dye to a coloured formazan, in cell work by metabolically active cells.

The test system of data set [7] is Bacillus subtilis. Put plainly: Antimicrobial activity against Bacillus subtilis DSM 347 after 22 hrs by resazurin dye based spectrophotometry. Type of data set: functional. To be noted: DSM 347, 22 h. The method in brief:
as §2

Converted amounts (≈) assume the structure as drawn.

By HC50 is commonly meant the concentration that lyses half of the red blood cells. In general, MIC refers to the lowest concentration found to suppress growth. Lower therefore signals inhibition by little substance. The IC50 is the midpoint of a concentration-inhibition curve.

Take `CC(C)C[C@@H]1NC(=O)C2=CC3=C4CCCC4=C4C=C(S[C@]4(C)[C@@]3(C)S2)C(=O)[C@H]2CCCN2C(=O)[C@H](C(C)C)NC(=O)[C@H](CCCCN)NC(=O)[C@H](CC(C)C)NC(=O)[C@H](CCCCN)NC(=O)[C@@H]2CCCN2C(=O)[C@@H](Cc2ccccc2)NC(=O)[C@H](CCCCN)NC(=O)[C@H](C(C)C)NC(=O)[C@H](CCCCN)NC1=O`: the HC50 at 0.5 h in data set [1] worked out at 82 µM. In addition, the selectivity ratio in data set [2] stood at 0.5; in data set [3], 8.2; in data set [5] it was 1. The MIC in data set [4] was 164 µM (≈ 257 µg/mL); in data set [7] it was 10 µM (≈ 15.7 µg/mL). Besides, in data set [6], the half-inhibitory concentration (IC50) came to 82 µM.
`CC(C)C(=O)NCC[C@@H]1NC(=O)C2=CC3=C4CCCC4=C4C=C(S[C@]4(C)[C@@]3(C)S2)C(=O)[C@H]2CCCN2C(=O)[C@H](C(C)C)NC(=O)[C@H](CCCN)NC(=O)[C@H](C(C)C)NC(=O)[C@@H]2CCCN2C(=O)[C@@H](Cc2ccccc2)NC(=O)[C@H](C(C)C)NC(=O)[C@H](CCCN)NC1=O`: the HC50 at 0.5 h in data set [1] is 387 µM. For the same molecule, the selectivity ratio worked out at 2 in data set [2], 8.1 in data set [3] and 2 in data set [5]. The figures for the MIC in data set [4] and in data set [7] were 194 µM (≈ 257 µg/mL) and 48 µM (≈ 63.5 µg/mL), respectively. Further, the IC50 in data set [6] is 194 µM.
Turning to `Cc1sc2cc1C1=C(CCC1)c1cc(sc1C)C(=O)[C@H]1CCCN1C(=O)[C@H](C(C)C)NC(=O)[C@H](CCCCN)NC(=O)[C@H](CC(C)C)NC(=O)[C@H](CCCCN)NC(=O)[C@@H]1CCCN1C(=O)[C@@H](Cc1ccccc1)NC(=O)[C@H](CCCCN)NC(=O)[C@H](C(C)C)NC(=O)[C@H](CCCCN)NC(=O)[C@H](CC(C)C)NC2=O`, the HC50 at 0.5 h in data set [1] was found to be 82 µM. The selectivity ratio in data set [2] came to 2; in data set [3], 41; in data set [5], 2. The figures for the MIC in data set [4] and in data set [7] were 41 µM (≈ 64.2 µg/mL) and 2 µM (≈ 3.13 µg/mL), respectively. Also, the IC50 in data set [6] was determined as 41 µM.
For `Cc1sc2cc1C1=C(CCC1)c1cc(sc1C)C(=O)[C@H]1CCCN1C(=O)[C@H](CC(C)C)NC(=O)[C@H](CCCCN)NC(=O)[C@H](C(C)C)NC(=O)[C@H](CCCCN)NC(=O)[C@H](CC(C)C)NC(=O)[C@H](CCCCN)N(C)C(=O)[C@@H](Cc1ccccc1)NC(=O)[C@H](C(C)C)NC(=O)[C@H](CCCCN)NC(=O)[C@H](CC(C)C)NC(=O)[C@H](CCCCN)NC(=O)[C@H](C(C)C)NC2=O`, in data set [1], the HC50 at 0.5 h is less than 1 µM. Moreover, the selectivity ratio amounted to 0.1 in data set [2], 0.3 in data set [3] and 0.5 in data set [5]. For the same molecule, the MIC in data set [4] was found to be 18 µM (≈ 32.8 µg/mL); in data set [7], 4 µM (≈ 7.29 µg/mL). Also, the IC50 in data set [6] was 2 µM.
Regarding `CC[C@H](C)[C@@H]1NC(=O)c2cc(c(C)s2)C2=C(CCC2)c2cc(sc2C)C(=O)[C@H]2CCCN2C(=O)[C@H](CC(C)C)NC(=O)[C@H](CCCN)NC(=O)[C@H]([C@@H](C)CC)NC(=O)[C@@H]2CCCN2C(=O)[C@H]2CCCN2C(=O)[C@H](CC(C)C)NC(=O)[C@H](CCCN)NC1=O`, the HC50 at 0.5 h in data set [1] amounted to 8 µM. Besides, the figures for the selectivity ratio in data set [2], in data set [3] and in data set [5] were 0.2, 4 and 1.3, respectively. The MIC in data set [4] was found to be 51 µM (≈ 64.2 µg/mL); in data set [7], 2 µM (≈ 2.52 µg/mL). Also, the IC50 in data set [6] came to 6 µM.
As for `Cc1sc2cc1C1=C(CCC1)c1cc(sc1C)C(=O)[C@H]1CCCN1C(=O)[C@H](CC(C)C)NC(=O)[C@H](CCCNC(=N)N)NC(=O)[C@H](C(C)C)NC(=O)[C@@H]1CCCN1C(=O)[C@@H](Cc1ccccc1)NC(=O)[C@H](CC(C)C)NC(=O)[C@H](CCCNC(=N)N)NC(=O)[C@H](C(C)C)NC2=O`, the HC50 at 0.5 h in data set [1] is 2 µM. In addition, the selectivity ratio in data set [2] was determined as 0.1; in data set [3], 0.7; in data set [5], 0.5. For the same molecule, the MIC in data set [4] was 35 µM (≈ 47.8 µg/mL); in data set [7], 3 µM (≈ 4.09 µg/mL). Further, the IC50 in data set [6] was 4 µM.
As for `Cc1sc2cc1C1=C(CCC1)c1cc(sc1C)C(=O)[C@H]1CCCN1C(=O)[C@H](C(C)C)NC(=O)[C@H](CCCN)NC(=O)[C@H](C(C)C)NC(=O)[C@@H]1CCCN1C(=O)[C@@H](Cc1ccccc1)NC(=O)[C@H](C(C)C)NC(=O)[C@H](CCCN)NC(=O)[C@H](CCNC(=O)C(C)C)NC2=O`, the HC50 at 0.5 h in data set [1] amounted to 170 µM. The selectivity ratio in data set [2] worked out at 1.8; in data set [3] it was 56.7; in data set [5], 4.7. The figures for the MIC in data set [4] and in data set [7] were 97 µM (≈ 128 µg/mL) and 3 µM (≈ 3.97 µg/mL), respectively. For the same molecule, the IC50 in data set [6] is 36 µM.
`Cc1sc2cc1C1=C(CCC1)c1cc(sc1C)C(=O)[C@H]1CCCN1C(=O)[C@H](CC(C)C)NC(=O)[C@H](CCCCN)NC(=O)[C@H](C(C)C)NC(=O)[C@H](CCCCN)N(C)C(=O)[C@@H](Cc1ccccc1)NC(=O)[C@H](CC(C)C)NC(=O)[C@H](CCCCN)NC(=O)[C@H](C(C)C)NC2=O`: in data set [1], the HC50 at 0.5 h amounted to 4 µM. The values for the selectivity ratio in data set [2], in data set [3] and in data set [5] were 0.1, 1.3 and 1.3, respectively. Besides, the results for the MIC in data set [4] and in data set [7] were 47 µM (≈ 63.6 µg/mL) and 3 µM (≈ 4.06 µg/mL), respectively. In data set [6], the IC50 was 3 µM.
For `Cc1sc2cc1C1=C(CCC1)c1cc(sc1C)C(=O)[C@H]1CCCN1C(=O)[C@H](C)NC(=O)[C@H](CCCN)NC(=O)[C@H](C(C)C)NC(=O)[C@@H]1CCCN1C(=O)[C@@H](Cc1ccccc1)NC(=O)[C@H](CC(C)C)NC(=O)[C@H](CCCN)NC(=O)[C@H](C)NC2=O`, the HC50 at 0.5 h in data set [1] amounted to 87 µM. Further, the selectivity ratio in data set [2] was determined as 0.8; in data set [3] it was 12.4; in data set [5], 2.2. Further, the figures for the MIC in data set [4] and in data set [7] were 106 µM (≈ 128 µg/mL) and 7 µM (≈ 8.47 µg/mL), respectively. The IC50 in data set [6] is 40 µM.
Regarding `Cc1sc2cc1C1=C(CCC1)c1cc(sc1C)C(=O)[C@H]1CCCN1C(=O)[C@H](CC(C)C)NC(=O)[C@H](CCCN)NC(=O)[C@H](C(C)C)NC(=O)[C@@H]1CCCN1C(=O)[C@@H](Cc1ccccc1)NC(=O)[C@H](CC(C)C)NC(=O)[C@H](CCCN)NC(=O)[C@H](CCCN)NC2=O`, in data set [1], the HC50 at 0.5 h was 12 µM. The selectivity ratio is 0.5 in data set [2], 6 in data set [3] and 2 in data set [5]. Moreover, the values for the MIC in data set [4] and in data set [7] were 25 µM (≈ 32.4 µg/mL) and 2 µM (≈ 2.59 µg/mL), respectively. The IC50 in data set [6] is 6 µM.
As for `CC(C)C[C@@H]1NC(=O)[C@H](CCCNC(=N)N)NC(=O)[C@H](C(C)C)NC(=O)C2=CC3=C4CCCC4=C4C=C(S[C@]4(C)[C@@]3(C)S2)C(=O)[C@H]2CCCN2C(=O)[C@H](CC(C)C)NC(=O)[C@H](CCCNC(=N)N)NC(=O)[C@H](C(C)C)NC(=O)[C@@H]2CCCN2C(=O)[C@@H](Cc2ccccc2)NC1=O`, the HC50 at 0.5 h in data set [1] was determined as 10 µM. For the same molecule, the selectivity ratio in data set [2] amounted to 0.1; in data set [3], 1.7; in data set [5] it was 0.3. The MIC is 94 µM (≈ 128 µg/mL) in data set [4] and 6 µM (≈ 8.19 µg/mL) in data set [7]. In addition, in data set [6], the IC50 was 35 µM.
On to `CC(C)C[C@@H]1NC(=O)[C@H](CCCN)NC(=O)[C@H](C(C)C)NC(=O)C2=CC3=C4CCCC4=C4C=C(S[C@]4(C)[C@@]3(C)S2)C(=O)[C@H]2CCCN2C(=O)[C@H](C)NC(=O)[C@H](CCCN)NC(=O)[C@H](C(C)C)NC(=O)[C@@H]2CCCN2C(=O)[C@@H](Cc2ccccc2)NC1=O`, for which the HC50 at 0.5 h in data set [1] came out at 45 µM. For the same molecule, the values for the selectivity ratio in data set [2], in data set [3] and in data set [5] were 0.2, 3.5 and 1.2, respectively. For the same molecule, the values for the MIC in data set [4] and in data set [7] were 207 µM (≈ 256 µg/mL) and 13 µM (≈ 16.1 µg/mL), respectively. In addition, in data set [6], the IC50 was 39 µM.

For the origin of these results see ChEMBL document CHEMBL4257585, “Structure-Activity Relationships of Photoswitchable Diarylethene-Based β-Hairpin Peptides as Membranolytic Antimicrobial and Anticancer Agents” (J Med Chem, 2018).
